Measurements reported in paper PMC4938767 (Structure (London, England : 1993), 2016).

Experiments:
hNaa60 1–184 = assay: Size-exclusion chromatography, dimer to monomer transition; parameters: species or system human; conditions: with Ac-CoA
other acetyltransferases = conditions: ref De Angelis et al., 1998; Thompson et al., 2001; cited from earlier work
[1] = test system: N-terminal acetyltransferase Naa50; conditions: ref Evjenth et al., 2012; cited from earlier work
[2] = DSF / purification stability of hNaa60 point mutants; conditions: for initial fluorescence (in words): vs hNaa60 WT; for stability on purification (in words): data not shown
[3] = test system: substrate polypeptide MKAV24; format: biochemical; conditions: for Wild-type efficiency (%): catalytic efficiency relative to hNaa60 WT; for Kcat/Km: hNaa60 variant, substrate peptide MKAV24, 50 mM HEPES pH 7.5, 100 mM NaCl, 2 mM EDTA, DTNB, 412 nm; for catalytic efficiency (in words): β3–β4 loop contact mutants; for reduction in catalytic efficiency: substrate MKAV24, compared to hNaa60 WT; for change in Km (in words): substrate MKAV24, vs hNaa60 WT
Method in brief: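 Purified hNaa60 variants (His-SUMO tag cleaved, nickel-purified) with peptide and Ac-CoA in assay buffer, quenched with 3.2 M guanidinium-HCl/100 mM sodium phosphate pH 6.8. CoA detected with DTNB (2 mM final) at 412 nm, negative-control background subtracted. Thiophenolate quantified with ε = 13.7 × 103 M−1 cm−1. Rates taken in the linear phase and fitted for kinetic constants.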

Which “elution of hNaa60 1–184 (oligomeric state, in words)” value (hNaa60 1–184) does the source give for `CC(=O)SCCNC(=O)CCNC(=O)[C@H](O)C(C)(C)COP(=O)(O)OP(=O)(O)OC[C@H]1O[C@@H](n2cnc3c(N)ncnc32)[C@H](O)[C@@H]1OP(=O)(O)O` [Ac-CoA, acetyl CoA] here?
The value was “elutes at a column volume corresponding to twice the theoretical size of the enzyme”.

Which “inhibitor type (other acetyltransferases)” value (other acetyltransferases) does the source give for `CCNC(=O)CCNC(=O)[C@H](O)C(C)(C)COP(=O)(O)OP(=O)(O)OC[C@H]1O[C@@H](n2cnc3c(N)ncnc32)[C@H](O)[C@@H]1OP(=O)(O)O` [desulfoCoA] here?
Its value is “competitive inhibitor”.

What about the “inhibitor type (Naa50)” value [1] of the same molecule?
Its value is “competitive inhibitor”.

Which results are given for “D81A: hNaa60 point mutant, β3–β4 loop contact”?
destabilization compared to hNaa60 WT (in words) ([2]; DSF): clearly destabilized compared to hNaa60 WT; initial fluorescence (in words) ([2]; DSF): higher initial fluorescence; Wild-type efficiency (%) ([3]; substrate MKAV24): 136.9%; Kcat/Km [3]: 518 M⁻¹ s⁻¹; catalytic efficiency (in words) ([3]; substrate MKAV24): modest overall effect on catalytic efficiency

For “H138A: hNaa60 point mutant, catalytic residue”, which “stability on purification (in words)” value [2] is on record?
The value was “unstable and could not be purified”.

With “H138F: hNaa60 point mutant, catalytic residue” as the molecule, how does the “stability on purification (in words)” value [2] read?
Its value is “unstable and could not be purified”.

Which “destabilization compared to hNaa60 WT (in words)” value ([2]; DSF) does the source give for “I36A: hNaa60 point mutant, M1p hydrophobic pocket” here?
The value was “did not show any signs of destabilization”.

And the Kcat/Km [3]?
The Kcat/Km was 60 M⁻¹ s⁻¹.

What about the “reduction in catalytic efficiency” value [3] of the same molecule?
The value was about 6 fold.

What about the “change in Km (in words)” value [3] of the same molecule?
Its value is “small increase in Km”.

For “I84A: hNaa60 point mutant, β3–β4 loop contact”, which “destabilization compared to hNaa60 WT (in words)” value ([2]; DSF) is on record?
Its value is “clearly destabilized compared to hNaa60 WT”.

What about the “initial fluorescence (in words)” value ([2]; DSF) of the same molecule?
The value was “higher initial fluorescence”.

And the “Wild-type efficiency (%)” value ([3]; substrate MKAV24)?
Its value is 200.4%.

And the Kcat/Km [3]?
The Kcat/Km was 758 M⁻¹ s⁻¹.

What about the “catalytic efficiency (in words)” value ([3]; substrate MKAV24) of the same molecule?
Its value is “modest overall effect on catalytic efficiency”.

Which results are given for “I167A: hNaa60 point mutant, M1p hydrophobic pocket”?
Wild-type efficiency (%) ([3]; substrate MKAV24): 33.3%; Kcat/Km [3]: 123 M⁻¹ s⁻¹; reduction in catalytic efficiency [3]: ~3 fold; change in Km (in words) [3]: small increase in Km

With “L140A: hNaa60 point mutant, M1p hydrophobic pocket” as the molecule, how does the “Wild-type efficiency (%)” value ([3]; substrate MKAV24) read?
Its value is 56.0%.

What about the Kcat/Km [3] of the same molecule?
The Kcat/Km was 210 M⁻¹ s⁻¹.

And the “catalytic efficiency (kcat/Km) as fold of hNaa60 WT” value ([3]; substrate MKAV24)?
Its value is “approximately 0.5 fold”.

What does the source list for P35A/I36A/I167A: hNaa60 triple mutant?
Wild-type efficiency (%) ([3]; substrate MKAV24): <10%; catalytic activity (in words) ([3]; substrate MKAV24): not able to detect any catalytic activity

With “P35A: hNaa60 point mutant, M1p hydrophobic pocket” as the molecule, how does the Kcat/Km [3] read?
The Kcat/Km was 60 M⁻¹ s⁻¹.

And the “reduction in catalytic efficiency” value [3]?
Its value is about 6 fold.

What about the “change in Km (in words)” value [3] of the same molecule?
Its value is “small increase in Km”.

For WT: wild-type hNaa60 enzyme, which “melting point (apo)” value ([2]; DSF, apo hNaa60) is on record?
Its value is 47.9 °C.

And the “Wild-type efficiency (%)” value ([3]; substrate MKAV24)?
The value was 100%.

Which “Wild-type efficiency (%)” value ([3]; substrate MKAV24) does the source give for “Y38A: hNaa60 point mutant, peptide anchoring residue” here?
The value was under 10%.

What about the “catalytic activity (in words)” value ([3]; substrate MKAV24) of the same molecule?
The value was “complete loss of catalytic activity”.

What does the source list for “Y97F: hNaa60 point mutant, catalytic residue”?
Wild-type efficiency (%) ([3]; substrate MKAV24): <10%; catalytic activity (in words) ([3]; substrate MKAV24): complete loss of catalytic activity

For “Y164A: hNaa60 point mutant, β3–β4 loop contact”, which “Wild-type efficiency (%)” value ([3]; substrate MKAV24) is on record?
The value was 141.7%.

And the Kcat/Km [3]?
Its Kcat/Km is 535 M⁻¹ s⁻¹.

With “Y164F: hNaa60 point mutant, β3–β4 loop contact” as the molecule, how does the “destabilization compared to hNaa60 WT (in words)” value ([2]; DSF) read?
Its value is “clearly destabilized compared to hNaa60 WT”.

What about the “Wild-type efficiency (%)” value ([3]; substrate MKAV24) of the same molecule?
The value was 154.9%.

What about the Kcat/Km [3] of the same molecule?
The Kcat/Km was 585 M⁻¹ s⁻¹.

What does the source list for “Y165F: hNaa60 point mutant, peptide anchoring residue”?
Wild-type efficiency (%) ([3]; substrate MKAV24): 24.4%; Kcat/Km [3]: 90 M⁻¹ s⁻¹; reduction in catalytic efficiency [3]: approximately 4 fold
